What was measured:
[1] = Ratio of CD50 and ED50 values against inhibition of HIV in MT-4 cells; assay type: functional, MT4
MT4 [2] = assay: Effective dose required to inhibit HIV-induced cytopathogenicity in human MT-4 cells; assay type: functional; details: read-out: ED50 (the source's name)
Procedure, shortened: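 After 5 days at 37 °C, viable cells counted by trypan blue exclusion in a hemacytometer. ED₅₀ is the dose giving 50% protection against HIV-induced cytopathogenicity.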

[3] = Toxic dose required to cause an alteration of normal C3H cell morphology; assay type: functional, Mus musculus
Procedure, shortened: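 C3H cell cultures were exposed to graded compound concentrations and examined by microscope. TD is the dose that alters normal cell morphology.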

[4] = Effective dose required to inhibit MSV-induced transformation in murine C3H cells; assay type: functional; details: Mus musculus, read-out: ED50 (the source's name)
Procedure, shortened: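 Confluent mouse embryo C3H monolayers were infected with 80 focus-forming units of MSV for 90 min. Medium was then replaced with fresh medium holding graded compound concentrations. After 6 days at 37 °C, transformation was scored microscopically. ED₅₀ is the dose that inhibits transformation by 50%.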

MT4 [5] = assay: Cytotoxic dose required to reduce MT-4 cell viability by 50%

| EC50 [4] [µM] | Structure (SMILES) | Ratio [1] | EC50 (MT4 [2]) [µM] | TD [3] [µM] | CD50 (MT4 [5]) [µM] |
| --- | --- | --- | --- | --- | --- |
| 6.2 | [N-]=[N+]=N[C@@H]1C[C@H](N2C=NC3C(=O)N=C(N)N=C32)O[C@@H]1CO (stereo not given in full) | 59 | 2.8 | >400 | 165 |
| 19 | Nc1nc(N)c2ncn([C@H]3CC[C@@H](CO)O3)c2n1 | 115 | 3.5 | > 200 | 404 |

Reference: ChEMBL document CHEMBL1124551, “Nucleic acid related compounds. 57. Synthesis, x-ray crystal structure, lipophilic partition properties, and antiretroviral activities of anomeric 3'-azido-2',3'-dideoxy-2,6-diaminopurine ribosides” (J Med Chem, 1989)
